Measurements: ChEMBL document CHEMBL1156562, “4-Amino-2-cyanopyrimidines: novel scaffold for nonpeptidic cathepsin S inhibitors” (Bioorg Med Chem Lett, 2008)
Converted amounts (≈) assume the structure as drawn. The source made the active and inactive calls. The rule behind the calls is not given here.

Experiments:
Cathepsin S = Cathepsin S (Homo sapiens, UniProt P25774); test: Inhibition of human recombinant cathepsin S by fluorometric assay
In short: (§1)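 Fluorometric inhibition assay with recombinant human enzymes. Cat K and Cat L used Z-Phe-Arg-AMC as substrate. Cat S used L-Leu-Leu-Arg-AMC as substrate. Values reported as IC50.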

Procathepsin L = Procathepsin L (Homo sapiens, UniProt P07711); test: Inhibition of human recombinant cathepsin L by fluorometric assay; in short: as §1
Chain of Procathepsin L (P07711 whole entry): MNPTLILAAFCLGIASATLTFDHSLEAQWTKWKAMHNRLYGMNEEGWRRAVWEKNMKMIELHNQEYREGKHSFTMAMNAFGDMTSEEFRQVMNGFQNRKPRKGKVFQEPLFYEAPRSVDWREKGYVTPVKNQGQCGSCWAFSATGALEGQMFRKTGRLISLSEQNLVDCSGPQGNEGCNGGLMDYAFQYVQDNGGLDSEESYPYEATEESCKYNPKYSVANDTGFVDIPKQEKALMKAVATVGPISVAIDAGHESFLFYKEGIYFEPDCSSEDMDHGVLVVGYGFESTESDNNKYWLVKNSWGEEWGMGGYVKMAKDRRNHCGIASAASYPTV

[1] = Half life in Sprague-Dawley rat at 1 mg/kg, iv; format: ADME, organism-based; parameters: dose 1 mg/kg, route intravenous; settings: in vivo
In short: (§2)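 Male Sprague-Dawley rats, cassette dosing. Single iv dose of 1 mg/kg and po dose of 3 mg/kg. Clearance and half-life taken from iv data. Bioavailability and po AUC derived from both routes, with AUC dose-normalized to 1 mg/kg. Values are means of n = 3, with n = 2 for some iv groups.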

[2] = Aqueous solubility at pH 6.8; format: physicochemical
In short: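 Thermodynamic solubility, measured at pH 6.8 and 25 °C.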

Cathepsin K = target: T1, Cathepsin K (Homo sapiens, UniProt P43235); test: Inhibition of human recombinant cathepsin K by fluorometric assay; in short: as §1
T1 sequence (P43235 whole entry): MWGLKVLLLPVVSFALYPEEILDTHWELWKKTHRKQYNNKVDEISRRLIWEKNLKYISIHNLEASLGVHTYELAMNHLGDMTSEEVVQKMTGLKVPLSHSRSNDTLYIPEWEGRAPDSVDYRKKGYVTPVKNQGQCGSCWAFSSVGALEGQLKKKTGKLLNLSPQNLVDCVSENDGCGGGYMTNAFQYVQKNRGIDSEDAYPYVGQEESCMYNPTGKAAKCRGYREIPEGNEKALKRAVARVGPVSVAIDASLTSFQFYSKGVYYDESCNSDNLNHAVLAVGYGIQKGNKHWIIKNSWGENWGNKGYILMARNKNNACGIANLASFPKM

[3] = Clearance in Sprague-Dawley rat at 1 mg/kg, iv and 3 mg/kg, po; format: ADME, organism-based; settings: in vivo; in short: as §2
[4] = Bioavailability in Sprague-Dawley rat at 1 mg/kg, iv and 3 mg/kg, po; format: ADME, organism-based; settings: in vivo; in short: as §2
Homo sapiens = species: Homo sapiens; test: Selectivity for human recombinant cathepsin S over human recombinant cathepsin L
[5] = Clearance in Sprague-Dawley rat at 1 mg/kg, iv; format: ADME, organism-based; parameters: dose 1 mg/kg, route intravenous; settings: in vivo; in short: as §2
Rattus norvegicus = test: Bioavailability in Sprague-Dawley rat at 1 mg/kg, iv; format: ADME, organism-based; settings: in vivo; in short: as §2
[6] = target: Cathepsin S (Mus musculus) (UniProt O70370); test: Inhibition of cathepsin S in mouse A20 cells assessed as invariant chain degradation at 1 uM; format: cell-based
In short: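 Mouse A20 cells treated at 1 µM. Cellular cathepsin S activity read out as degradation of invariant chain (Ii).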

Chain of Cathepsin S (P25774 whole entry): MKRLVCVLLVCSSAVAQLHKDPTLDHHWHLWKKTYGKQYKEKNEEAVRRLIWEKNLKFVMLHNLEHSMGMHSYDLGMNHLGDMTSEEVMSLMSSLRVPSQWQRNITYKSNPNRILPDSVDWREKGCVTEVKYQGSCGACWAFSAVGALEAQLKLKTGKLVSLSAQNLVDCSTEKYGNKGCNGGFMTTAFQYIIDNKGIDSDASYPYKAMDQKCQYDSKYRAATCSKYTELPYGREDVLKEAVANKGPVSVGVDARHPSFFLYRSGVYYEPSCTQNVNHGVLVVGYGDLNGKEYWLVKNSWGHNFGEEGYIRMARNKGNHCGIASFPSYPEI

| IC50 (Cathepsin S) [nM] | IC50 (Procathepsin L) [nM] | IC50 (Cathepsin K) [nM] | SMILES | also measured |
| --- | --- | --- | --- | --- |
| 21 | 840 |  | C[C@@](Cc1ccccc1)(CN1CCCC1)NC(=O)c1cnc(C#N)nc1NCC1CCC2(CC1)CC2 |  |
| 2 | 280 | 100 | CN1CCC(CCOc2nc(C#N)nc(NCC3CCC4(CC3)CC4)c2Br)CC1 | half-life [1]: 4.6 h; solubility [2]: 11 µg/mL (≈ 23.8 µM); clearance [3]: 85 mL/min/kg; bioavailability [4]: 100% |
| 93 | > 3000 | > 3000 | CC1(C)CCC(CNc2nc(C#N)ncc2C(=O)NCCc2ccccc2)CC1 |  |
| 32 | 2000 | 36 | CN(CC1CCCCC1)c1nc(C#N)ncc1C(=O)NCCc1ccccc1 |  |
| 2 | 180 | 140 | CN1CCC(Cc2ccccc2)(NC(=O)c2cnc(C#N)nc2NCC2CCC3(CC2)CC3)CC1 | Selectivity ratio (Homo sapiens): > 100 |
| 4 | 480 |  | N#Cc1ncc(C(=O)N[C@H](Cc2ccccn2)CN2CCCC2)c(NCC2CCC3(CC2)CC3)n1 |  |
| < 1 | 270 |  | CN1CCC(CCOc2nc(C#N)nc(NCC3CCC4(CC3)CC4)c2C(=O)NCc2ccccc2)CC1 |  |
| 22 | > 3000 | 130 | N#Cc1ncc(C(=O)NCCc2ccccc2)c(NCC2CCC(F)(F)CC2)n1 |  |
| 15 | > 3000 | > 3000 | N#Cc1ncc(C(=O)NCCc2ccccc2)c(NCC2CCC3(CC2)CC3)n1 |  |
| 6 | 700 | 170 | CN1CCC(CNC(=O)c2cnc(C#N)nc2NCC2CCC3(CC2)CC3)(c2ccccc2)CC1 | clearance [5]: 173 mL/min/kg; half-life [1]: 3.3 h; Selectivity ratio (Homo sapiens): > 100; F (Rattus norvegicus): 100%; solubility [2]: 89 µg/mL (≈ 188 µM); Activity [6]: Active |
| 14 | 780 | 9 | N#Cc1ncc(C(=O)NCCc2ccccc2)c(OCC2CCCCC2)n1 |  |
| 22 | > 2000 | 15 | N#Cc1ncc(C(=O)NCCc2ccccc2)c(NCC2CCCCC2)n1 |  |
| 24 | > 3000 | > 1000 | COc1cc(NC(=O)c2cnc(C#N)nc2NCC2CCC3(CC2)CC3)c(-c2ccccc2)cc1OC |  |
| 1 | 100 |  | CN1CCC(Oc2nc(C#N)nc(NCC3CCC4(CC3)CC4)c2C(=O)NCc2ccccc2)CC1 |  |
| 23 | 1500 | 200 | N#Cc1ncc(C(=O)N[C@@H](Cc2ccccc2)CN2CCCC2)c(NCC2CCC3(CC2)CC3)n1 |  |
| 2 | 120 |  | CNC(=O)c1c(NCC2CCC3(CC2)CC3)nc(C#N)nc1OCCC1CCN(C)CC1 |  |
| 130 | 1100 | 10 | N#Cc1ncc(C(=O)NCCc2ccccc2)c(NC2CCCCC2)n1 |  |
| < 1 | 10 |  | CN1CCC(CCOc2nc(C#N)nc(NCC3CCC4(CC3)CC4)c2C(=O)NCCc2ccccc2)CC1 |  |
| < 1 | 64 |  | CN1CCC(COc2nc(C#N)nc(NCC3CCC4(CC3)CC4)c2C(=O)NCc2ccccc2)CC1 |  |
| 7 | 510 |  | CN1CCC(NC(=O)c2cnc(C#N)nc2NCC2CCC3(CC2)CC3)(c2ccccc2)CC1 | Selectivity ratio (Homo sapiens): > 100 |
| < 1 | 150 | 44 | N#Cc1ncc(C(=O)N[C@H](Cc2ccccc2)CN2CCCC2)c(NCC2CCC3(CC2)CC3)n1 | half-life [1]: 5.7 h; Selectivity ratio (Homo sapiens): > 100; solubility [2]: 27 µg/mL (≈ 57.1 µM); clearance [3]: 16.7 mL/min/kg; bioavailability [4]: 42%; Activity [6]: Active |
| 22 | 870 | 240 | CN1CCC(CCOc2cc(NCC3CCC4(CC3)CC4)nc(C#N)n2)CC1 |  |
| 3 | 840 |  | CN1CCC(Oc2ccc(NC(=O)c3cnc(C#N)nc3NCC3CCC4(CC3)CC4)c(-c3ccccc3)c2)CC1 | half-life [1]: > 8 h; solubility [2]: 2 µg/mL (≈ 3.63 µM); clearance [3]: 13.3 mL/min/kg; bioavailability [4]: 66%; Activity [6]: Active |
